Source: publication PMC2745708 (Free radical biology & medicine, 2009)

Assays:
NOS2 = NOS2 (Homo sapiens, UniProt P35228); test: 14-C-L-arginine to 14-C-L-citrulline conversion by purified recombinant NOS2; format: biochemical
NOS1 = NOS1 (Rattus norvegicus, UniProt P29476); test: 14-C-L-arginine to 14-C-L-citrulline conversion by purified recombinant NOS1; format: biochemical
How it was run: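 Purified recombinant rat NOS1 or human NOS2 holoprotein at 5 nM. Incubated 60 min at 37°C with 2.9 μM 14C-L-arginine and 10 μM unlabeled L-arginine in 50 mM HEPES pH 7.5, with 10 μM FAD, 1 mM DTT, 100 μM tetrahydrobiopterin, 200 μM NADPH, and graded test compound, in near-dark. Stopped with HEPES pH 5.5/citrulline/EDTA. 14C-citrulline separated on Dowex 50W-X8, scintillation-counted; percent inhibition calculated.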

NOS3 = NOS3 (Bos taurus, UniProt P29473); test: 14-C-L-arginine to 14-C-L-citrulline conversion by purified recombinant NOS3; format: biochemical, bovine; conditions: purified recombinant enzyme
How it was run: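 Purchased recombinant bovine NOS3, with NOS co-factors and 14C-L-arginine, with or without graded test compound, in near-dark conditions. 14C-L-citrulline formed was separated from 14C-L-arginine on a Dowex 50W-X8 cation-exchange column and counted by scintillation. Activity is given as percent inhibition.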

NOS2 oxygenase domain = NOS2 oxygenase domain (Homo sapiens, UniProt P35228); test: CO binding to reduced NOS2 oxygenase domain heme; conditions: NOS2 oxygenase domain reduced with dithionite
NOS2 oxygenase domain, sequence (P35228 1-504 limits assumed): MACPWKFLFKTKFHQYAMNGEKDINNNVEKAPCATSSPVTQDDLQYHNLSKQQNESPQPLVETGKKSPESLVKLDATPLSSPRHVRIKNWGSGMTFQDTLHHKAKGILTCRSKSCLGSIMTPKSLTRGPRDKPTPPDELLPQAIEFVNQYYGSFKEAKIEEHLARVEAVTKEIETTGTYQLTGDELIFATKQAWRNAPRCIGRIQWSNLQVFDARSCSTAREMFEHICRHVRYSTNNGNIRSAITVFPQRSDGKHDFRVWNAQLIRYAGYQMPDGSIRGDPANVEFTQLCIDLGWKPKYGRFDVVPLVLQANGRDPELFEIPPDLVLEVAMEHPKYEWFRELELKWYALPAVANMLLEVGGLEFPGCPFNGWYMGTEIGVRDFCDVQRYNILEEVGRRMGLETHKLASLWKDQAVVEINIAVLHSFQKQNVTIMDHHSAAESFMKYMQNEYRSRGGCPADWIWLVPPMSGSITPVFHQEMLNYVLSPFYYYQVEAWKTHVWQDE
How it was run: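 Purified recombinant NOS2 oxygenase domain (about 3 μM final) reduced with dithionite and exposed to CO, with or without test compound. UV/visible spectra recorded, monitoring the ferrous-heme–CO peak at 445 nm.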

[1] = tested on: Raw 264.7 mouse macrophage cell line; test: NO production by interferon-gamma-activated macrophages; format: cell-based; conditions: 0.5, 2.0 or 8.0 μM for 24 hours with 500 units/ml murine interferon gamma
How it was run: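 Raw 264.7 cells kept by serial passage in RPMI-1640 with 10% FBS. Activated 24 h with 500 units/ml murine interferon-gamma, with 0, 0.5, 2.0 or 8.0 μM test compound present throughout. Loaded with 10 μM DAF-FM for 30 min, washed, and fluorescence read at 495/515 nm. NO production given as percent of control; SEM from 6 separate experiments.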

[2] = agent exposed to light for 60 minutes (with light)
[3] = agent not exposed to light (no light)
[4] = purified recombinant enzyme, 60 min, 37°C

Molecule	Estimated ED50 NOS3 (NOS3)	Estimated ED50 NOS2 (NOS2; [2])	Estimated ED50 NOS2 (NOS2; [3])	Estimated ED50 NOS1 (NOS1; [2])	Estimated ED50 NOS1 (NOS1; [3])	Estimated ED50 NOS2 (NOS2; [4])	Estimated ED50 NOS1 (NOS1; [4])	Effect on CO-induced spectral changes (ferrous-CO adduct formation) (NOS2 oxygenase domain)	NO production by cells [1]
C/C1=C2/[N-][C@H]([C@H](CC(N)=O)[C@@]2(C)CCC(=O)NC[C@@H](C)OP(=O)([O-])O[C@H]2[C@@H](O)[C@@H](n3cnc4cc(C)c(C)cc43)O[C@@H]2CO)[C@]2(C)N=C(/C(C)=C3N=C(/C=C4N=C1[C@@H](CCC(N)=O)C\4(C)C)[C@@H](CCC(N)=O)[C@]\3(C)CC(N)=O)[C@@H](CCC(N)=O)[C@]2(C)CC(N)=O.[CH2-][C@H]1O[C@@H](n2cnc3c(N)ncnc32)[C@H](O)[C@@H]1O.[Co] [Adenosylcobalamin]		60.0 µM	2148.0 µM	6.4 µM	498.0 µM				
C/C1=C2/[N-][C@H]([C@H](CC(N)=O)[C@@]2(C)CCC(=O)NC[C@@H](C)O)[C@]2(C)N=C(/C(C)=C3N=C(/C=C4N=C1[C@@H](CCC(N)=O)C\4(C)C)[C@@H](CCC(N)=O)[C@]\3(C)CC(N)=O)[C@@H](CCC(N)=O)[C@]2(C)CC(N)=O.[Co+3] [Cobinamide]	43.0 µM					50.0 µM	15.0 µM		
C/C1=C2/[N-][C@H]([C@H](CC(N)=O)[C@@]2(C)CCC(=O)NC[C@H](C)OP(=O)([O-])O[C@H]2[C@@H](O)[C@@H](n3cnc4cc(C)c(C)cc43)O[C@@H]2CO)[C@]2(C)N=C(/C(C)=C3N=C(/C=C4N=C1[C@@H](CCC(N)=O)C\4(C)C)[C@@H](CCC(N)=O)[C@]\3(C)CC(N)=O)[C@@H](CCC(N)=O)[C@]2(C)CC(N)=O.[CH3-].[Co+3] [Methylcobalamin]		63.0 µM	231.0 µM	5.9 µM	576.0 µM				
CC1(C)N([O])C(c2ccc(C(=O)[O-])cc2)=[N+]([O-])C1(C)C.[K+] [Carboxy-PTIO, 2-(4-Carboxyphenyl)-4,4,5,5-tetramethylimidazoline-1-oxyl-3-oxide (potassium salt)]						1359.0 µM	1360.0 µM		
C/C1=C2/[N-][C@H]([C@H](CC(N)=O)[C@@]2(C)CCC(=O)NC[C@@H](C)OP(=O)([O-])O[C@H]2[C@@H](O)[C@@H](n3cnc4cc(C)c(C)cc43)O[C@@H]2CO)[C@]2(C)N=C(/C(C)=C3N=C(/C=C4N=C1[C@@H](CCC(N)=O)C\4(C)C)[C@@H](CCC(N)=O)[C@]\3(C)CC(N)=O)[C@@H](CCC(N)=O)[C@]2(C)CC(N)=O.[Co+3].[OH-] [Hydroxocobalamin]	9.1 µM					21.1 µM	5.7 µM		
C/C1=C2/[N-]C([C@H](CC(N)=O)[C@@]2(C)CCC(=O)NCC(C)O)[C@]2(C)N=C(/C(C)=C3N=C(/C=C4N=C1[C@@H](CCC(N)=O)C\4(C)C)[C@@H](CCC(N)=O)[C@]\3(C)CC(N)=O)[C@@H](CCC(N)=O)[C@]2(C)CC(N)=O.[C-]#N.[C-]#N.[Co] (stereo partly drawn) [Dicyanocobinamide]	0.33 µM					2.29 µM	0.23 µM	markedly diminished	dose-dependent inhibition

The next lines start with results.

Estimated ED50 NOS3 (NOS3)	Molecule	Estimated ED50 NOS2 (NOS2; [2])	Estimated ED50 NOS2 (NOS2; [3])	Estimated ED50 NOS1 (NOS1; [2])	Estimated ED50 NOS1 (NOS1; [3])	Estimated ED50 NOS2 (NOS2; [4])	Estimated ED50 NOS1 (NOS1; [4])	Effect on CO-induced spectral changes (ferrous-CO adduct formation) (NOS2 oxygenase domain)	NO production by cells [1]
41.0 µM	C/C1=C2N=C(/C=C3N=C(/C(C)=C4\[N-]C(C(CC(N)=O)C4(C)CCC(=O)NCC(C)OP(=O)([O-])OC4C(CO)OC(n5cnc6cc(C)c(C)cc65)C4O)C4(C)N=C1C(CCC(N)=O)C4(C)CC(N)=O)C(CCC(N)=O)C\3(C)C)C(CCC(N)=O)C/2(C)CC(N)=O.NC(CCC(=O)NC(C[S-])C(=O)NCC(=O)O)C(=O)O.[Co+3] (stereo not drawn) [Glutathionylcobalamin]					29.0 µM	9.6 µM		
519.0 µM	Cyanocobalamin					1620.0 µM	72.0 µM		
